Type: in vivo, human
Outline: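 Tablets co-formulated with SNAC, 3 mg on Days 1–5 then 7 mg on Days 6–10. Reference arm: ≥6 h overnight fast, 8 am dose, 30-min post-dose fast. Other arms: ~760 kcal meal, then 2/4/6 h fast, 8 pm dose, 30-min or overnight post-dose fast. Plasma sampled 10 min–24 h after 10th dose and measured by validated LC-MS/MS. AUC0–24h by linear trapezoidal method; log values back-transformed to geometric-mean ratios with 95% CI.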

[1] = 2 h–30 min, 4 h–30 min and 6 h–30 min arms vs night–30 min, p < 0.0001

AUC0–24h Day 10 estimated treatment ratio range [1]: 0.12–0.43
Cmax Day 10 estimated treatment ratio range [1]: 0.12–0.44
reduction of exposure to semaglutide compared with reference arm (night–30 min) (all alternative treatment arms, even 6 h–30 min): more than 50%
median Tmax on Day 10, range across treatment arms (all five treatment arms): 48 to 60 min
Compound: CC[C@H](C)[C@H](NC(=O)[C@H](Cc1ccccc1)NC(=O)[C@H](CCC(=O)O)NC(=O)[C@H](CCCCNC(=O)COCCOCCNC(=O)COCCOCCNC(=O)CC[C@H](NC(=O)CCCCCCCCCCCCCCCCC(=O)O)C(=O)O)NC(=O)[C@H](C)NC(=O)[C@H](C)NC(=O)[C@H](CCC(N)=O)NC(=O)CNC(=O)[C@H](CCC(=O)O)NC(=O)[C@H](CC(C)C)NC(=O)[C@H](Cc1ccc(O)cc1)NC(=O)[C@H](CO)NC(=O)[C@H](CO)NC(=O)[C@@H](NC(=O)[C@H](CC(=O)O)NC(=O)[C@H](CO)NC(=O)[C@@H](NC(=O)[C@H](Cc1ccccc1)NC(=O)[C@@H](NC(=O)CNC(=O)[C@H](CCC(=O)O)NC(=O)C(C)(C)NC(=O)[C@@H](N)Cc1cnc[nH]1)[C@@H](C)O)[C@@H](C)O)C(C)C)C(=O)N[C@@H](C)C(=O)N[C@@H](Cc1c[nH]c2ccccc12)C(=O)N[C@@H](CC(C)C)C(=O)N[C@H](C(=O)N[C@@H](CCCNC(=N)N)C(=O)NCC(=O)N[C@@H](CCCNC(=N)N)C(=O)NCC(=O)O)C(C)C [oral semaglutide, semaglutide]
